Assay outcomes: PubChem, several laboratories
ASAP1 inh: inhibitors of human ASAP1 ArfGAP activity, primary screen, biochemical, fluorescence polarization | Arf-GAP with SH3 domain, ANK repeat and PH domain-containing protein 1 (Homo sapiens), … | ASAP1-stimulated ARF1 GTP hydrolysis, GDP FP detection | inhibition, % at 16.5 µM | 360,000 compounds, 0.19% hits | AID 624377, 2012; in the data active means inhibition above about 25%;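 further: 0% = vehicle with enzyme and substrate and 100% = no enzyme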
HGIII-sPLA2 inh: human group III sPLA2 inhibitors, primary screen, biochemical, QFRET, BODIPY PC-A2 liposome substrate; Group 3 secretory phospholipase A2 (Homo sapiens), Q9NZ20; QFRET BODIPY PC-A2 liposome hydrolysis, fluorescence; inhibition, % at 12.2 µM; 370,000 compounds, 0.56% hits;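 active means inhibition above mean plus 3 SD of compounds lying within the high and low control bounds, cut at about 19% in these data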;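 further: 0% = median of test compound wells and 100% = no enzyme DMSO wells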
ARFGAP1 inh: inhibitors of rat ARFGAP1 GAP activity, primary screen, biochemical, fluorescence polarization, GDP tracer. 360,000 compounds, 0.26% hits. ADP-ribosylation factor GTPase-activating protein 1 (Rattus norvegicus), Q62848. inhibition, % at 16.5 µM. Arfgap1-stimulated ARF1 GTP hydrolysis, GDP FP detection;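 active means inhibition above a per-plate limit, mean inhibition of low control wells plus 3 SD, cut at about 25% in these data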;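 further: 0% = DMSO wells with enzyme and 100% = wells lacking Arfgap1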
Target sequence (Q62848 1-136 limits assumed): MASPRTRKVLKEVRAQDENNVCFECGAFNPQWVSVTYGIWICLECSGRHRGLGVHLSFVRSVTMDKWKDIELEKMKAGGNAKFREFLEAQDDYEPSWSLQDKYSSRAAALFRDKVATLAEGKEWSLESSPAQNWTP
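material = rat Arfgap1 catalytic domain, aa 1-136 | also added = human ARF1(Δ1-17)-GTP substrate | compound dosing = one concentration, 16.5 µM, DMSO 1.26% | times = GTP hydrolysis reaction 2 h at 25 °C | measured by = FP, GDP Alexa 633 tracer displaced from anti-GDP antibody, 620/688 nm | evaluation = percent inhibition of Arfgap1-stimulated GTP hydrolysis | replication = single well per compound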
SKKanGAS inh: S. pyogenes SKKanGAS growth inhibitors in kanamycin, primary screen, streptokinase expression inhibitor project, SKKanGAS strain, BacTiter-Glo luminescence. 6 h. inhibition, % at 7.5 µM. 300,000 compounds, 1.3% hits;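 active means mean replicate score, as percent of positive control median, at least 50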;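 further: strain carries kanamycin resistance gene driven by streptokinase promoter and grows in 40 µg/ml kanamycin; loss of luminescence reflects streptokinase promoter inhibition or plain growth inhibition; 0% = median of DMSO wells and 100% = positive control at its reference dose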
Calb FLC: C. albicans growth inhibition with fluconazole, primary screen, CaCi-2 strain, Alamar Blue fluorescence. growth inhibition, % (no concentration beside the values). C. albicans CaCi-2 + fluconazole, 48 h. AID 1979, 2009. 300,000 compounds, 0.57% hits;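 active means growth inhibition above about 58% in most replicates, limit read from the data, passing the limit was not always enough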;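 further: all wells also contain fluconazole at 8 µg/ml as a sub-toxic cotreatment; 0% = median of DMSO wells and 100% = median of geldanamycin control wells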
Numbers without * were called inactive; · = not tested or not shown. Compounds with a hit are over-represented: about 2.3% of the library has one in this group of screens.

SMILES	ASAP1 inh	HGIII-sPLA2 inh	ARFGAP1 inh	SKKanGAS inh	Calb FLC
O=C(Nc1ccc(Br)c(C(F)(F)F)c1)c1ccc(C(F)(F)F)cc1	11	11	8	106*	-7
CCCCNc1c(-c2ccc(SC(C)CC)c(OC)c2)nc2ccc(C)cn12 (stereo unspecified)	4	3	-8	72*	17
CC(CCC(=O)O)C1CC[C@@]2(C)C3C(=O)CC4C(C)(C)C(O)CC[C@]4(C)C3C(=O)C[C@]12C (stereo partly specified)	3	-2	4	7	-4
COCc1nnc(NC(=O)c2ccc(S(=O)(=O)N3CCCCCC3)cc2)o1	3	0	1	1	80*
Cc1cccc(NC2=Nc3ccccc3N3C2=Nc2c(c(C)nn2-c2ccccc2)C3c2ccc(O)c(O)c2)c1 (stereo unspecified)	6	-35	21	99*	-12
O=C(O)C(=Cc1ccccc1[N+](=O)[O-])c1ccc2c(c1)OCO2	8	-4	5	·	·
CC(C)Oc1ccc(Cc2cnc(N)nc2N)cc1	2	-2	-11	20	-4
CCCCc1ccc(S(=O)(=O)NC(=O)C2(C)CCN2C(=O)Cc2ccccc2)cc1 (stereo unspecified)	13	-11	-10	·	·
Cn1c(=O)c(C(=O)NNC(=O)c2cccc(Cl)c2)c(O)c2ccccc21	2	7	0	62*	-6
O=C(/C=C\c1ccco1)Nc1nc(-c2ccc3ccccc3c2)cs1	8	-3	1	63*	-4
NC1=NC[C@H](CC2CCCCC2)N1CCc1cc(C(F)(F)F)cc(C(F)(F)F)c1	5	3	8	5	92*
Cc1ccccc1Oc1cc(-n2ncc(Cl)c(Cl)c2=O)ncn1	-9	21*	1	·	·
COc1cc(CC(=O)Nc2nccs2)cc(OC)c1OC	-7	0	-3	-1	106*
COc1ccc(-c2nsc3c(N4CCN(C(=O)c5ccco5)CC4)ncnc23)cc1	1	5	6	37	21
Cn1c(Cc2cccs2)nnc1SCC(=O)Nc1ccc2c(c1)OCO2	·	0	·	·	·
c1ccc(C[C@H]2CN=C(Nc3ccccc3)N2CC2CCCC2)cc1	-4	18	5	·	·
O=c1[nH]cnc2c1c(-c1ccccc1)cn2-c1ccccc1	10	-4	2	5	-8
CC(C)NC(=O)OC[C@H]1O[C@H](C#Cc2ccc(C(C)(C)C)cc2)C=C[C@H]1O	-12	16	11	·	·
CCOC(=O)c1ccc(NC(=O)CC2S/C(=N/N=C/c3c[nH]c4ccccc34)NC2=O)cc1 (stereo unspecified)	20	-66	10	65*	22
CC1Cc2ccccc2N1C(=S)NC(=O)c1ccc(Cl)cc1Cl (stereo unspecified)	-6	6	1	61*	5
O=C(Nc1sc2c(c1C(=O)O)CCCCC2)c1ccco1	-4	2	7	-15	25
CCCNC(=O)C[C@H]1CC[C@H]2[C@@H](COc3ccc(NC(=O)Nc4ccc(C#N)cc4)cc3C(=O)N2C)O1	·	-22	·	·	·
Cc1cc(NCCc2c[nH]c3ccccc23)ccc1Nc1cccnc1	8	5	5	·	·
Cc1ccccc1-c1n[nH]c(=S)o1	1	13	-4	1	1
COc1ccc(-c2nnc(NC(=O)c3ccc(F)cc3)o2)cc1	-3	1	-7	91*	92*
CCOC(=O)c1sc(N2C(=O)C(O)=C(C(=O)c3ccco3)C2c2cccc(Cl)c2)nc1C (stereo unspecified)	-18	-8	-4	63*	71
CCCCn1c(SCC(=O)c2ccc(O)c(O)c2)nc2ccsc2c1=O	·	·	·	24	107*
COc1ccc(CCNC(=O)c2c(N)[nH]c(C(=O)c3ccccc3)c2-c2ccc(N(C)C)cc2)cc1	·	4	·	·	·
Fc1ccccc1CNc1cc(Cl)cc(Cl)c1	-11	-4	1	73*	-4
COC(=O)c1cc2c(c3c4cc(OC)ccc4n(S(=O)(=O)c4ccc(OC)cc4)c13)C(=O)N(Cc1ccccc1OC)C2	6	2	-2	·	·
